Assay results published in ChEMBL document CHEMBL1132197, “Stereospecific synthesis, structure-activity relationship, and oral bioavailability of tetrahydropyrimidin-2-one HIV protease inhibitors” (J Med Chem, 1999).
pKi: −log10 of the molar value.

Assays:
[1] = tested on: MT2; test: Antiviral activity by measuring its effect on the accumulation of viral RNA transcripts on infection of MT-2 cells with HIV-1 RF.; type: functional; settings: Homo sapiens
Method in brief: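 Viral RNA transcript accumulation read 3 days after HIV-1 RF infection of MT-2 cells. IC90 is the concentration cutting viral RNA by 90% versus an untreated infected culture. TC50 came from MTT dye reduction in uninfected MT-2 cultures grown 3 days with compound.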

[2] = molecular target: Human immunodeficiency virus type 1 protease (Human immunodeficiency virus 1, UniProt Q72874); test: Inhibition constant of HIV protease inhibitors
Method in brief: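 HIV protease (HIVPR) inhibition constant was determined by monitoring cleavage of a fluorescent peptide substrate, with products separated and quantified by HPLC.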

[3] = The maximum plasma concentration (Cmax) is the observed peak plasma concentration after an oral dose on rat.; type: ADME, organism-based; parameters: route oral
Method in brief: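 Rats dosed orally in groups at 10 mg/kg, in a formulation of propylene glycol, poly(ethylene glycol) 400 and water. Cmax is the observed peak plasma concentration after the oral dose.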

Compound	IC90 [1]	pKi [2]	Cmax [3]
N=C(NO)c1cccc(CN2C(=O)N(Cc3cccc(C(=N)NO)c3)[C@H](Cc3ccc(F)cc3)[C@H](O)[C@H]2CCc2ccc(F)cc2)c1	49 nM	10.70	–
O=C1N(Cc2cccc(O)c2)[C@H](Cc2ccccc2)[C@H](O)[C@@H](O)[C@@H](Cc2ccccc2)N1Cc1cccc(O)c1	54 nM	–	810 nM
NC(=O)c1cccc(CN2C(=O)N(Cc3cccc(C(N)=O)c3)[C@H](Cc3ccccc3)[C@H](O)[C@H]2CCc2ccccc2)c1	–	10.05	–
NC(=O)c1cccc(CN2C(=O)N(Cc3cccc(C(N)=O)c3)[C@H](Cc3ccc(F)cc3)[C@H](O)[C@H]2CCc2ccc(F)cc2)c1	35 nM	9.51	–
CNc1cccc(CN2C(=O)N(Cc3cccc(NC)c3)[C@H](Cc3ccccc3)[C@H](O)[C@H]2CCc2ccccc2)c1	328 nM	–	–
O=C1N(Cc2cccc(CO)c2)[C@H](Cc2ccccc2)[C@H](O)[C@@H](O)[C@@H](Cc2ccccc2)N1Cc1cccc(CO)c1	38 nM	–	830 nM
N#Cc1cc(CN2C(=O)N(Cc3ccc(F)c(C#N)c3)[C@H](Cc3ccccc3)[C@H](O)[C@H]2CCc2ccccc2)ccc1F	–	6.64	–
Nc1cc(CN2C(=O)N(Cc3ccc(F)c(N)c3)[C@H](Cc3ccccc3)[C@H](O)[C@H]2CCc2ccccc2)ccc1F	36 nM	–	–
O=C(Nc1nccs1)c1cccc(CN2C(=O)N(Cc3cccc(C(=O)Nc4nccs4)c3)[C@H](Cc3ccccc3)[C@H](O)[C@H]2CCc2ccccc2)c1	31 nM	10.52	–
Cc1ccc(NC(=O)c2cccc(CN3C(=O)N(Cc4cccc(C(=O)Nc5ccc(C)cn5)c4)[C@H](Cc4ccccc4)[C@H](O)[C@H]3CCc3ccccc3)c2)nc1	26 nM	10.10	–
Nc1cccc(CN2C(=O)N[C@H](CCc3ccccc3)[C@@H](O)[C@H]2Cc2ccccc2)c1	4330 nM	8.21	–
N#Cc1cc(CN2C(=O)N(Cc3ccccc3)[C@H](CCc3ccccc3)[C@@H](O)[C@H]2Cc2ccccc2)ccc1F	–	7.40	–
O=C(O)c1cccc(CN2C(=O)N(Cc3cccc(C(=O)O)c3)[C@H](Cc3ccccc3)[C@H](O)[C@H]2CCc2ccccc2)c1	–	9.06	–
N#Cc1cc(CN2C(=O)N[C@H](CCc3ccccc3)[C@@H](O)[C@H]2Cc2ccccc2)ccc1F	–	6.96	–
N/C(=N\O)c1cccc(CN2C(=O)N(CC3CC3)[C@H](CCc3ccccc3)[C@@H](O)[C@H]2Cc2ccccc2)c1	36 nM	9.32	–
[N-]=[N+]=N[C@@H](Cc1ccccc1)[C@@H]1[C@@H](O)[C@@H](Cc2ccccc2)N(Cc2ccc3ccccc3c2)C(=O)N1Cc1ccc2ccccc2c1	–	6.48	–
NC(=O)c1cccc(CN2C(=O)N(Cc3cccc(C(N)=O)c3)[C@H](Cc3ccc(F)c(F)c3)[C@H](O)[C@H]2CCc2ccc(F)c(F)c2)c1	90 nM	9.82	–
Nc1cccc(CN2C(=O)N[C@H](Cc3ccccc3)[C@H](O)[C@H]2CCc2ccccc2)c1	–	6.80	–
O=C1[C@@H](CCc2ccccc2)N(Cc2ccccc2)C(=O)N(Cc2ccccc2)[C@@H]1Cc1ccccc1	–	5.82	–
N#Cc1cccc(CN2C(=O)N3C(Cc4ccccc4)[C@@H]3[C@@H](O)[C@H]2Cc2ccccc2)c1 (some centres undefined)	–	5.62	–
N#Cc1cccc(CN2C(=O)N(Cc3cccc(N)c3)[C@H](Cc3ccccc3)[C@H](O)[C@H]2CCc2ccccc2)c1	565 nM	8.80	–

Compound	IC90 [1]	pKi [2]	Cmax [3]
CC(=O)c1cccc(CN2C(=O)N(Cc3cccc(C(C)=O)c3)[C@H](Cc3ccccc3)[C@H](O)[C@@H](O)[C@H]2Cc2ccccc2)c1	–	–	500 nM
O=C1N(Cc2cccc(O)c2)[C@H](CCc2ccccc2)[C@@H](O)[C@@H](Cc2ccccc2)N1Cc1cccc(O)c1	115 nM	–	120 nM
NC(=O)c1cc(CN2C(=O)N(Cc3ccc(F)c(C(N)=O)c3)[C@H](Cc3ccccc3)[C@H](O)[C@H]2CCc2ccccc2)ccc1F	490 nM	–	–
N#Cc1cc(CN2C(=O)N(Cc3ccccc3)[C@H](Cc3ccccc3)[C@H](O)[C@H]2CCc2ccccc2)ccc1F	–	7.48	–
Cc1n[nH]c2ccc(CN3C(=O)N(Cc4cccc(N)c4)[C@H](Cc4ccccc4)[C@H](O)[C@H]3CCc3ccccc3)cc12	32 nM	9.89	–
Cc1n[nH]c2ccc(CN3C(=O)N(Cc4ccc5[nH]nc(C)c5c4)[C@H](Cc4ccccc4)[C@H](O)[C@H]3CCc3ccccc3)cc12	18 nM	10.00	–
NC(=O)c1cccc(CN2C(=O)N(Cc3cccc(N)c3)[C@H](Cc3ccccc3)[C@H](O)[C@H]2CCc2ccccc2)c1	24 nM	10.22	–
Nc1cccc(CN2C(=O)N(Cc3ccc4[nH]ncc4c3)[C@H](Cc3ccccc3)[C@H](O)[C@H]2CCc2ccccc2)c1	13 nM	10.10	–
O=C1N(CC2CC2)[C@H]([C@@H](O)Cc2ccccc2)[C@@H](O)[C@@H](Cc2ccccc2)N1CC1CC1	–	6.39	–
O=C1N[C@H](Cc2ccccc2)[C@H](O)[C@H]2C(Cc3ccccc3)N12 (some centres undefined)	–	5.52	–
Nc1[nH]nc2ccc(CN3C(=O)N(Cc4ccc5n[nH]c(N)c5c4)[C@H](Cc4ccccc4)[C@H](O)[C@H]3CCc3ccccc3)cc12	383 nM	10.52	–
O=C1N(Cc2ccccc2)C[C@@H](O)[C@@H](Cc2ccccc2)N1Cc1ccccc1	–	5.62	–
Nc1[nH]nc2ccc(CN3C(=O)N[C@H](CCc4ccccc4)[C@@H](O)[C@H]3Cc3ccccc3)cc12	549 nM	9.42	–
Nc1[nH]nc2ccc(CN3C(=O)N(Cc4ccccc4)[C@H](CCc4ccccc4)[C@@H](O)[C@H]3Cc3ccccc3)cc12	126 nM	9.55	–
N=C(NO)c1cc(CN2C(=O)N(Cc3ccc(F)c(C(=N)NO)c3)[C@H](Cc3ccccc3)[C@H](O)[C@H]2CCc2ccccc2)ccc1F	51 nM	10.22	–
O=C1N(CC2CC2)[C@H](CCc2ccccc2)[C@@H](O)[C@@H](Cc2ccccc2)N1CC1CC1	–	8.01	–
N=C(NO)c1cccc(CN2C(=O)N(Cc3cccc(C(=N)NO)c3)[C@H](Cc3ccc(F)c(F)c3)[C@H](O)[C@H]2CCc2ccc(F)c(F)c2)c1	117 nM	11.00	–
O=C1N[C@H](CCc2ccccc2)[C@@H](O)[C@@H](Cc2ccccc2)N1Cc1cccc(O)c1	4800 nM	8.59	–
O=C1N(Cc2cccc(CO)c2)[C@H]([C@@H](Br)Cc2ccccc2)[C@@H](O)[C@@H](Cc2ccccc2)N1Cc1cccc(CO)c1	2100 nM	7.96	–
N#Cc1cccc(CN2C(=O)N(Cc3cccc(C#N)c3)[C@H](Cc3ccc(F)cc3)[C@H](O)[C@H]2CCc2ccc(F)cc2)c1	1560 nM	7.85	–
O=C1N[C@H](CCc2ccccc2)[C@@H](O)[C@@H](Cc2ccccc2)N1Cc1ccc2[nH]ncc2c1	590 nM	8.92	–

Compound	IC90 [1]	pKi [2]	Cmax [3]
Nc1cccc(CN2C(=O)N(Cc3ccc4[nH]ncc4c3)[C@H](CCc3ccccc3)[C@@H](O)[C@H]2Cc2ccccc2)c1	16 nM	10.00	–
O=C1N[C@H](Cc2ccccc2)[C@H](O)[C@@H](CCc2ccccc2)N1Cc1ccc2[nH]ncc2c1	–	7.36	–
N#Cc1cccc(CN2C(=O)N[C@H](CCc3ccccc3)[C@@H](O)[C@H]2Cc2ccccc2)c1	–	7.82	–
NC(=O)c1cc(CN2C(=O)N[C@H](CCc3ccccc3)[C@@H](O)[C@H]2Cc2ccccc2)ccc1F	–	7.85	–
O=C1N(Cc2ccccc2)[C@H](/C=C/c2ccccc2)[C@@H](O)[C@@H](Cc2ccccc2)N1Cc1ccccc1	–	6.34	–
NC(=O)c1cccc(CN2C(=O)N3C(Cc4ccccc4)[C@@H]3[C@@H](O)[C@H]2Cc2ccccc2)c1 (some centres undefined)	–	6.49	–
NC(=O)c1cccc(CN2C(=O)N[C@H](CCc3ccccc3)[C@@H](O)[C@H]2Cc2ccccc2)c1	–	8.25	–
O=C1N(Cc2cccc(-c3cc[nH]n3)c2)[C@H](Cc2ccccc2)[C@H](O)[C@@H](O)[C@@H](Cc2ccccc2)N1Cc1cccc(-c2cc[nH]n2)c1	–	–	70 nM
N#Cc1cccc(CN2C(=O)N(Cc3cccc(C#N)c3)[C@H](Cc3ccccc3)[C@H](O)[C@H]2CCc2ccccc2)c1	1600 nM	–	–
N/C(=N\O)c1cccc(CN2C(=O)N3C(Cc4ccccc4)[C@@H]3[C@@H](O)[C@H]2Cc2ccccc2)c1 (some centres undefined)	–	7.92	–
Nc1ccc(CN2C(=O)N(Cc3ccc(N)c(F)c3)[C@H](Cc3ccccc3)[C@H](O)[C@H]2CCc2ccccc2)cc1F	539 nM	–	–
O=C1N(Cc2ccccc2)[C@H]([C@@H](Br)Cc2ccccc2)[C@@H](O)[C@@H](Cc2ccccc2)N1Cc1ccccc1	–	6.73	–
O=C1N(Cc2ccccc2)[C@H](CCc2ccccc2)[C@@H](O)[C@@H](Cc2ccccc2)N1Cc1ccccc1	2800 nM	–	–
O=C1N(Cc2ccc3c[nH]nc3c2)[C@H](CCc2ccccc2)[C@@H](O)[C@@H](Cc2ccccc2)N1Cc1ccc2c[nH]nc2c1	32 nM	10.22	–
N/C(=N\O)c1cccc(CN2C(=O)N(Cc3cccc(N)c3)[C@H](Cc3ccccc3)[C@H](O)[C@H]2CCc2ccccc2)c1	17 nM	10.70	–
N/C(=N\O)c1cc(CN2C(=O)N[C@H](CCc3ccccc3)[C@@H](O)[C@H]2Cc2ccccc2)ccc1F	3780 nM	8.85	–
Nc1[nH]nc2ccc(CN3C(=O)N(Cc4ccccc4)[C@H](Cc4ccccc4)[C@H](O)[C@H]3CCc3ccccc3)cc12	71 nM	9.19	–
O=C1N(Cc2ccc3ccccc3c2)[C@H](/C=C/c2ccccc2)[C@@H](O)[C@@H](Cc2ccccc2)N1Cc1ccc2ccccc2c1	–	6.55	–
Nc1noc2ccc(CN3C(=O)N(Cc4ccc5onc(N)c5c4)[C@H](Cc4ccccc4)[C@H](O)[C@H]3CCc3ccccc3)cc12	132 nM	9.39	–
Nc1cccc(CN2C(=O)N(Cc3ccc4[nH]nc(N)c4c3)[C@H](CCc3ccccc3)[C@@H](O)[C@H]2Cc2ccccc2)c1	53 nM	10.00	–
Nc1cccc(CN2C(=O)N(Cc3cccc(N)c3)[C@H](Cc3ccccc3)[C@H](O)[C@@H](O)[C@H]2Cc2ccccc2)c1 [MOZENAVIR]	–	–	2250 nM
